18 molecules from publication PMC9048702 (RSC Advances, 2020) can be followed below.

In one series the test system is MCF7 cells. Briefly: MTT anti-proliferative assay, MCF7. The conditions noted are these: MCF7, 48 h, read-out: IC50 MCF7. The series is classed as cell-based, human. The procedure, abridged: (§1)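 HepG2 (passage 11), MCF7 (passage 13) and normal WI-38 fibroblasts were seeded at […]. Cells were exposed to test compound at 0.5, 1, 10, 20, 50 and 100 μM for 48 h, then incubated with MTT for 4 h. Formazan was dissolved in DMSO and read at 570 nm. Untreated and doxorubicin-treated cells were included. IC50 came from dose–response curves, mean ± SEM of two independent experiments.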

Series [1] concerns topoisomerase II (Topo II). In words: Topo II concentration in HepG2 cells, sandwich ELISA. Conditions: HepG2, IC50 concentration, 8 hours. The series is classed as cell-based, human. For orientation: In an ELISA, binding on a coated surface is turned into a signal by an enzyme label.
The test system of series [2] is p38 mitogen-activated protein kinase (MAPK). Briefly: MAPK concentration in HepG2 cells, sandwich ELISA. The series is classed as cell-based, human. The conditions noted are these: HepG2, IC50 concentration, 8 hours.
Another series relates to cdk1. In words: qRT-PCR expression of cdk1 in HepG2. Conditions: for inhibition in cdk1 expression: HepG2, 8 h. The series is classed as cell-based, human. Background: In qPCR the cycle at which signal appears reflects the starting amount.
For the next series, the system named is caspase 3. Briefly: qRT-PCR expression of caspase 3 in HepG2. The series is classed as cell-based, human. The conditions noted are these: HepG2, 8 h incubation at IC50 concentration, mean ± SEM.
The subject of another series is p53. In words: qRT-PCR expression of p53 in HepG2. The series is classed as cell-based, human. Conditions: HepG2, 8 h incubation at IC50 concentration, mean ± SEM.
A further series relates to cleaved caspase 3. Briefly: Active cleaved caspase 3 activity in HepG2, colorimetric kit. The series is classed as cell-based, human. The conditions noted are these: HepG2, IC50 concentration, 12 h.
The next series has as its system HepG2 cells. In words: MTT anti-proliferative assay, HepG2. The series is classed as cell-based, human. Conditions: HepG2, 48 h, read-out: IC50 HepG2. Put shortly:
as §1
Background: Tetrazolium dyes change colour on reduction, which living cells bring about.

For the next series, the system named is txnrd1. In words: qRT-PCR expression of txnrd1 in HepG2. The series is classed as cell-based, human. Conditions: for down-regulation (inhibition) of txnrd1 expression: HepG2, 8 h; for Fold induction from untreated cells Txnrd1: HepG2, 8 h incubation at IC50 concentration, mean ± SEM.
For a further series, the system named is WI-38 cells. Briefly: MTT assay, normal fibroblasts WI-38. The series is classed as cell-based. Conditions: read-out: IC50 WI-38, WI-38 normal fibroblasts, 48 h, mean ± SEM.
Series [3] concerns HepG2, MCF7 and WI-38 cells. In words: MTT anti-proliferative assay, cell lines summarised together in text. Conditions: Homo sapiens. The series is classed as cell-based. The procedure, abridged:
as §1

Where [4] appears, read: read-out: IC50 against cancer cell lines.

As usually defined, the IC50 is the concentration that inhibits the measured activity by half.

“And” between values parts separate entries of the source, which are not always exact repeats. Equal values may be shown once. Read-outs that look alike come from different tables or passages of the source. Marks after values point to notes of the source that are not given here.

Take `O=c1[nH]nc(-c2nnc(S)o2)c2ccccc12` [Compound 1, 4-(5-mercapto-1,3,4-oxadiazol-2-yl)phthalazin-1(2H)-one]: the IC50 in the series with MCF7 cells (Homo sapiens) was 4.9 ± 0.8 µM. The “decrease in Topo II concentration” value in [1] turned out to be 84%. In series [2], the “reduction in MAPK concentration compared to untreated cells” value came to 84%. Further, the “inhibition in cdk1 expression” value in the series with cdk1 was approximately 78%. In the series with cdk1 (HepG2, 8 h incubation at IC50 concentration, mean ± SEM), the “Fold induction from untreated cells Cdk1” value is given as 0.22 ± 0.03 ^a fold. Moreover, in the series on caspase 3, the “Fold induction from untreated cells Caspase 3” value was 3.10 ± 0.21 ^a fold. For the same molecule, in the series on p53, the “Fold induction from untreated cells p53” value is 3.83 ± 0.11 ^a fold. Further, the “elevation in activity of active cleaved caspase 3 compared to untreated cells” value in the series with cleaved caspase 3 is listed as approximately 7 fold. In the series on HepG2 cells (Homo sapiens), the IC50 stood at 4.5 ± 1.1 µM. Further, in the series on txnrd1, the “down-regulation (inhibition) of txnrd1 expression” value is 33% and the “Fold induction from untreated cells Txnrd1” value is 0.67 ± 0.03 fold.

Take `CCSc1nnc(-c2n[nH]c(=O)c3ccccc23)o1` [Compound 2a, 4-(5-(Ethylthio)-1,3,4-oxadiazol-2-yl)phthalazin-1(2H)-one]: the IC50 came out at 55.8 ± 4 µM in the series with MCF7 cells (Homo sapiens) and 61.3 ± 4.2 µM in the series on HepG2 cells (Homo sapiens).

Turning to `O=c1[nH]nc(-c2nnc(SCc3ccccc3)o2)c2ccccc12` [Compound 2b, 4-(5-(Benzylthio)-1,3,4-oxadiazol-2-yl)phthalazin-1(2H)-one], the IC50 in the series on MCF7 cells (Homo sapiens) turned out to be 68.2 ± 4.4 µM; in the series on HepG2 cells (Homo sapiens), 58.9 ± 4 µM.

With `O=C(CSc1nnc(-c2n[nH]c(=O)c3ccccc23)o1)c1ccccc1` [Compound 2c, 4-(5-((2-Oxo-2-phenylethyl)thio)-1,3,4-oxadiazol-2-yl)phthalazin-1(2H)-one], the IC50 came out at 57.3 ± 4.2 µM with MCF7 cells (Homo sapiens) and 66.1 ± 4.5 µM in the series with HepG2 cells (Homo sapiens).

Regarding `O=C(CSc1nnc(-c2n[nH]c(=O)c3ccccc23)o1)c1cccc([N+](=O)[O-])c1` [Compound 2d, 4-(5-((2-(3-Nitrophenyl)-2-oxoethyl)thio)-1,3,4-oxadiazol-2-yl)phthalazin-1(2H)-one], the IC50 in the series with MCF7 cells (Homo sapiens) and in the series with HepG2 cells (Homo sapiens) was more than 100 µM in each case.

For `CC(=O)c1ccc(NC(=O)CSc2nnc(-c3n[nH]c(=O)c4ccccc34)o2)cc1` [Compound 4a, N-(4-Acetylphenyl)-2-((5-(4-oxo-3,4-dihydrophthalazin-1-yl)-1,3,4-oxadiazol-2-yl)thio)acetamide], the figures for the IC50 with MCF7 cells (Homo sapiens) and in the series on HepG2 cells (Homo sapiens) were 76.2 ± 4.7 µM and 72.6 ± 4.8 µM, respectively.

`NS(=O)(=O)c1ccc(NC(=O)CSc2nnc(-c3n[nH]c(=O)c4ccccc34)o2)cc1` [Compound 4b, 2-((5-(4-Oxo-3,4-dihydrophthalazin-1-yl)-1,3,4-oxadiazol-2-yl)thio)-N-(4-sulfamoylphenyl)acetamide]: the IC50 with MCF7 cells (Homo sapiens) is more than 100 µM; in the series on HepG2 cells (Homo sapiens), 83.9 ± 5.2 µM.

For the molecule `Cc1ccc(NC(=O)CSc2nnc(-c3n[nH]c(=O)c4ccccc34)o2)cc1` [Compound 4c, 2-((5-(4-Oxo-3,4-dihydrophthalazin-1-yl)-1,3,4-oxadiazol-2-yl)thio)-N-(p-tolyl)acetamide], the IC50 stood at 36.3 ± 3.2 µM with MCF7 cells (Homo sapiens) and 28.1 ± 2.9 µM in the series on HepG2 cells (Homo sapiens).

As to `O=C(CSc1nnc(-c2n[nH]c(=O)c3ccccc23)o1)Nc1ccc(Cl)cc1` [Compound 4d, N-(4-Chlorophenyl)-2-((5-(4-oxo-3,4-dihydrophthalazin-1-yl)-1,3,4-oxadiazol-2-yl)thio)acetamide], the figures for the IC50 in the series on MCF7 cells (Homo sapiens) and with HepG2 cells (Homo sapiens) were 49.5 ± 3.9 µM and 53.9 ± 3.8 µM, respectively.

For `Cc1ccc(NCSc2nnc(-c3nn(CNc4ccc(C)cc4)c(=O)c4ccccc34)o2)cc1` [Compound 7a, 2-((p-Tolylamino)methyl)-4-(5-(((p-tolylamino)methyl)thio)-1,3,4-oxadiazol-2-yl)phthalazin-1(2H)-one], the results for the concentration for half-maximal inhibition (IC50) in the series with MCF7 cells (Homo sapiens) and in the series on HepG2 cells (Homo sapiens) were 26.2 ± 2.5 µM and 23.5 ± 2.8 µM, respectively.

Consider `O=c1c2ccccc2c(-c2nnc(SCNc3ccc(Cl)cc3)o2)nn1CNc1ccc(Cl)cc1` [Compound 7b, 2-(((4-Chlorophenyl)amino)methyl)-4-(5-((((4-chlorophenyl)amino)methyl)thio)-1,3,4-oxadiazol-2-yl)phthalazin-1(2H)-one], for which the figures for the IC50 with MCF7 cells (Homo sapiens) and in the series on HepG2 cells (Homo sapiens) were 31.3 ± 2.8 µM and 33.3 ± 3.4 µM, respectively.

In the case of `O=c1c2ccccc2c(-c2nnc(SCNc3ccccc3Cl)o2)nn1CNc1ccccc1Cl` [Compound 7c, 2-(((2-Chlorophenyl)amino)methyl)-4-(5-((((2-chlorophenyl)amino)methyl)thio)-1,3,4-oxadiazol-2-yl)phthalazin-1(2H)-one], the IC50 was 15.4 ± 1.2 µM in the series on MCF7 cells (Homo sapiens), 17.2 ± 1.9 µM in the series on HepG2 cells (Homo sapiens) and 23.2 ± 1.2 µM in the series with WI-38 cells.

With `COc1ccc(NCSc2nnc(-c3nn(CNc4ccc(OC)cc4)c(=O)c4ccccc34)o2)cc1` [Compound 7d, 2-(((4-Methoxyphenyl)amino)methyl)-4-(5-((((4-methoxyphenyl)amino)methyl)thio)-1,3,4-oxadiazol-2-yl)phthalazin-1(2H)-one], the IC50 in the series with MCF7 cells (Homo sapiens) was 5.5 ± 0.4 µM; in series [3] (setting [4]), 5.5 to 15 µM; with HepG2 cells (Homo sapiens), 6.3 ± 0.7 µM. Further, in series [1], the “decrease in Topo II concentration” value turned out to be 31%. In addition, the “Fold induction from untreated cells Caspase 3” value in the series on caspase 3 was 2 fold and 1.96 ± 0.09 ^a fold. In addition, the “Fold induction from untreated cells p53” value with p53 was 2 fold and 2.16 ± 0.12 ^a fold. Besides, in the series with txnrd1, the “Fold induction from untreated cells Txnrd1” value was 1.02 ± 0.16 fold.

In the case of `O=c1c2ccccc2c(-c2nnc(SCNc3ccc([N+](=O)[O-])cc3)o2)nn1CNc1ccc([N+](=O)[O-])cc1` [Compound 7e, 2-(((4-Nitrophenyl)amino)methyl)-4-(5-((((4-nitrophenyl)amino)methyl)thio)-1,3,4-oxadiazol-2-yl)phthalazin-1(2H)-one], the IC50 in the series on MCF7 cells (Homo sapiens) was 8.4 ± 0.9 µM; in series [3] (setting [4]) it was 5.5 to 15 µM; with HepG2 cells (Homo sapiens) it was 7 ± 1.5 µM; with WI-38 cells, 21.6 ± 1.8 µM. The “Fold induction from untreated cells Caspase 3” value in the series with caspase 3 is 2 fold and 2.22 ± 0.14 ^a fold. Moreover, the “Fold induction from untreated cells p53” value in the series with p53 is 2 fold and 2.02 ± 0.08 ^a fold. In addition, in the series with txnrd1, the “Fold induction from untreated cells Txnrd1” value was found to be 1.11 ± 0.10 fold.

Turning to `O=c1c2ccccc2c(-c2nnc(SCNc3cccnc3)o2)nn1CNc1cccnc1` [Compound 7f, 2-((Pyridin-3-ylamino)methyl)-4-(5-(((pyridin-3-ylamino)methyl)thio)-1,3,4-oxadiazol-2-yl)phthalazin-1(2H)-one], the IC50 in the series on MCF7 cells (Homo sapiens) stood at 20.8 ± 1.9 µM; in the series on HepG2 cells (Homo sapiens) it was 21.8 ± 2.3 µM.

On to `O=c1[nH]nc(-c2nnc(SCNC3CCCCC3)o2)c2ccccc12` [Compound 7g, 4-(5-(((Cyclohexylamino)methyl)thio)-1,3,4-oxadiazol-2-yl)phthalazin-1(2H)-one], for which the values for the IC50 in the series on MCF7 cells (Homo sapiens) and in the series with HepG2 cells (Homo sapiens) were 45.5 ± 3.8 µM and 42.9 ± 3.7 µM, respectively.

`COc1cccc2c1C(=O)c1c(O)c3c(c(O)c1C2=O)C[C@@](O)(C(=O)CO)C[C@@H]3O[C@H]1C[C@H](N)[C@H](O)[C@H](C)O1` [DOX, Doxorubicin, reference compound]: the IC50 in the series on MCF7 cells (Homo sapiens) was 4.2 ± 0.2 µM; in series [3] (read-out: IC50 against all cells investigated) it was 4 to 7 µM; with HepG2 cells (Homo sapiens) it was 4.5 ± 0.3 µM. Further, the “decrease in Topo II concentration” value in series [1] was 87%. In series [2], the “reduction in MAPK concentration compared to untreated cells” value came out at 85%. In the series with cdk1, the “inhibition in cdk1 expression” value was approximately 75%. Also, the “down-regulation (inhibition) of txnrd1 expression” value in the series with txnrd1 turned out to be 56%.

Turning to “S-(5-(4-Oxo-3,4-dihydrophthalazin-1-yl)-1,3,4-oxadiazol-2-yl)2-(2-isonicotinoylhydrazinyl)ethanethioate [Compound 3]”, the IC50 is 40 ± 3.6 µM in the series with MCF7 cells (MTT, mean ± SEM); 38.4 ± 3.5 µM in the series on HepG2 cells (MTT, mean ± SEM); 44.6 ± 4.2 µM with WI-38 cells.
